Screens as filed in PubChem.
Only some compounds are listed: those with a hit (about 3% of all), similar ones and a draw of the others.
PvdQ acylase: P. aeruginosa PvdQ acylase inhibitors, primary screen, biochemical, fluorescence, plate reader and imaging, single point; purified PvdQ acylase; inhibition, % at 10 µM; hit rate 0.063% among 340,000; AID 488965, 2010; in the data active = inhibition above about 30%, passing the limit was not always enough; inconclusive = no clear call, values can overlap the other calls
HSF-1 act: HSF-1 activators, primary screen, NIH3T3-HGL cells, MG132 stress, luminescence, single point. NIH3T3-HGL HSF-1 luciferase reporter, 8 h; 100% = twice DMSO control signal. activation, % at 9 µM. hit rate 1.7% among 300,000. AID 504408, 2011;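 active = mean replicate activation of at least 50% with a set share of replicates each reaching 50%; inconclusive = only one of those two conditions met; inactive = mean below 50% and too few replicates reaching it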
PfHsp90 set2: growth inhibition of PfHsp90-expressing yeast, primary screen, antimalarial PfHsp90 inhibitor project, S. cerevisiae, BacTiter-Glo luminescence, single point, set 2 | BacTiter-Glo ATP, 48 h; yeast lacking PDR1 and PDR3 efflux regulators | hit rate 0.32% among 310,000 | inhibition, % at 9.4 µM | AID 504621, 2011;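 active = every replicate shows inhibition above about 80%, whatever the replicate mean, limit read from the data; inconclusive = mean inhibition reaches the set limit but some replicate falls short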
T cruzi repl: inhibitors of intracellular T. cruzi growth, primary screen, luminescence, NIH3T3 host cells. inhibition, % (test concentration not listed). T. cruzi beta-gal in NIH3T3, 90 h. hit rate 1.4% among 300,000. AID 1885, 2009;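 active = mean inhibition across valid replicates above about 55%, limit read from the data; inconclusive = mean below that limit but half or more replicates reach it; inactive = mean below it, under half of replicates reach it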;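 note: signal also drops with host cell toxicity which is not excluded here; higher percent means less beta-gal luminescence so fewer parasites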
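Assay system: NIH/3T3 fibroblasts plus reporter T. cruzi. Amount: NIH/3T3 cells, 5,000 per well. Buffer or medium: DMEM, 2% fetal bovine serum. Doses: compound pinned at 50 nL/well, DMSO. Schedule: ≥90 h infection period, 3 h prior cell attachment. Signal: luminescent β-galactosidase signal after 60 min lysis. Read-out: parasite load inhibition, %.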
Glyco luc inh: increase of ERlucT glycosylation luciferase signal, primary screen, N-linked glycosylation inhibitor project, D54 ERlucT cells, luminescence, set 2; D54 ERlucT glycosylation luciferase reporter, 24 h; percent of 100 nM tunicamycin response; reporter increase, % at 12.5 µM; hit rate 0.23% among 360,000;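 active = mean luciferase reporter signal, scaled so untreated is 0 and the glycosylation-blocking control 100, at or above a set limit in every replicate; inconclusive = mean reaches the limit but not every replicate does; inactive = mean below the limit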;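 note: luciferase carries N-glycosylation sites so blocking glycosylation raises the light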
CaV13 FRET inh: Primary screen for inhibitors of IQ motif and Ca2+-dependent inactivation inhibitor domain binding in CACNA1D, Förster resonance energy transfer in living cells, …; HEK cells, CFP/YFP FRET ICDI-IQ, plate reader, 10 min; percent FRET-ratio fall versus neutral wells; inhibition, % at 12.3 µM; hit rate 0.098% among 340,000; AID 743397;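 active = mean replicate inhibition of at least 30% and at least 1% of replicates passing that level; inconclusive = only one of the two criteria is met; inactive = neither criterion is met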
Each line names hits and unclear results; the compound was inactive in the other large screens.

O=S(=O)(O)c1ccc(N=Nc2ccccc2)cc1	none
N/C(=N\OC(=O)c1ccccc1)c1ccn[nH]1	none (no result: CaV13 FRET inh)
COC(=O)C[C@H]1CC[C@H](NC(=O)Nc2ccccc2OC)[C@@H](CO)O1	none (no result: PvdQ acylase, HSF-1 act, PfHsp90 set2, T cruzi repl, Glyco luc inh)
Cn1c(CCCOc2ccc(Cl)cc2Cl)nnc1SCC(=O)Nc1cccc(F)c1	HSF-1 act 53.9
COC(=O)C1CCN(C2CN(Cc3ccc(F)cc3)S(=O)(=O)C2)CC1 (centres undefined)	none (no result: PvdQ acylase, HSF-1 act, PfHsp90 set2, T cruzi repl)
CCc1nc2ccc(C(=O)N(C)Cc3ccco3)cn2c1N(C)CCCc1ccccc1	none (no result: PvdQ acylase, HSF-1 act, PfHsp90 set2, T cruzi repl)
C=C(C(=O)c1ccccc1)C(C)C(=C)C(=O)c1ccccc1	HSF-1 act 79
Cc1ccc2c(c1)N=C(c1ccccc1)CC(C(Cl)Cl)=N2	HSF-1 act 61
COc1ccc(Sc2nnc(Cc3ccccc3)c3ccccc23)cc1	none
N#Cc1ccc(S(=O)(=O)N2CCCc3nc(-c4ccc(Br)cc4)ccc32)cc1	none (no result: PvdQ acylase, HSF-1 act, PfHsp90 set2, T cruzi repl, Glyco luc inh)
CCCN(CCC)CCCNC(=S)Nc1ccc2nc(N3CCN(CC)CC3)cc(C)c2c1	none
O=[N+]([O-])c1ccc(N2CCN(C(=S)NCc3ccc(Cl)cc3)CC2)cc1	T cruzi repl 57
CCOc1ccc(CN(C)CC(=O)Nc2cccc(S(=O)(=O)N(C)c3ccccc3)c2)cc1	T cruzi repl 72.8
O=c1ccc(N=Nc2ccccc2)ccc1O	PfHsp90 set2 124.9
COCC#Cc1ccc2c(c1)O[C@H](CN(C)C(=O)c1ccccc1)[C@@H](C)CN([C@H](C)CO)S2(=O)=O	none (no result: PvdQ acylase, HSF-1 act, PfHsp90 set2, T cruzi repl, Glyco luc inh)
COC(=O)c1c(-c2ccccc2)csc1NC(=O)c1ccco1	HSF-1 act 74 (no result: CaV13 FRET inh)
Cc1cccc(NC(=O)c2cc(-c3cc(C)ccc3O)n[nH]2)c1	HSF-1 act 104
O=c1cc(CO)[nH]nc1CO	none (no result: PvdQ acylase, HSF-1 act, PfHsp90 set2, T cruzi repl)
O=C1C(Cl)=C(Nc2ccc3cn[nH]c3c2)C(=O)c2ccccc21	T cruzi repl 59
COc1cccc(C(C(=O)NCc2ccccc2)N2CCN(c3cccc(C)c3C)CC2)c1OC (centres undefined)	none (no result: PvdQ acylase, HSF-1 act, PfHsp90 set2, T cruzi repl, Glyco luc inh)
CC(=O)c1cccc2c(O)c(C3=Nc4ccccc4C3=O)[nH]c12	HSF-1 act 61.8
O=C(NC1CCCC1)C1C(c2ccc(C(F)(F)F)cc2)=Nc2ccccc2N1C(=O)c1ccccc1 (centres undefined)	none (no result: PvdQ acylase, HSF-1 act, PfHsp90 set2, T cruzi repl, Glyco luc inh)
Oc1ccc(/C=N/Nc2ccc(C(F)(F)F)cn2)cc1	HSF-1 act 86
S=C(NCCc1ccc(Cl)cc1)NC1CCCCC1	HSF-1 act 57.8 (no result: PfHsp90 set2)
CC1(C)CC2CC(C)(CN2S(=O)(=O)c2ccc(C(=O)Nc3ccc(S(=O)(=O)N4CCOCC4)cc3)cc2)C1 (centres undefined)	T cruzi repl 55
COC(=O)[C@]12C[C@H](CC(=O)NCc3cccc(C(F)(F)F)c3)C(=O)N(Cc3ccccc3)C1=C[C@H](C(C)(C)C)O[C@@H]2C	none (no result: PvdQ acylase, HSF-1 act, PfHsp90 set2, T cruzi repl, Glyco luc inh)
COc1ccccc1NC(=O)CN1CCN(CC(=O)Nc2ccc(F)cc2F)CC1	HSF-1 act 68.5
Cc1ccc(/C=C/C(=O)c2ccc(O)cc2)cc1	none
Clc1ccc(CNC2CCN(Cc3ccccc3)CC2)cc1	HSF-1 act 81.5
Cc1cc2c(=O)n(Cc3ccco3)c(SCC(=O)c3ccc(Cl)s3)nc2s1	HSF-1 act 78 (no result: PfHsp90 set2)
CN(C(=O)c1ccco1)c1nc2c(s1)CCCC2	HSF-1 act 62
CCn1c(SCC(=O)NCCc2ccccc2)nc2sc3c(c2c1=O)CCN(C)C3	none (no result: HSF-1 act, T cruzi repl)
O=C(CCCN1C(=O)/C(=C/c2ccccc2OC(F)F)SC1=S)Nc1cccnc1	none (no result: HSF-1 act, PfHsp90 set2, T cruzi repl)
CCCC1CCC(c2ccc(C(N)=O)cc2)CC1 (centres undefined)	none (no result: CaV13 FRET inh)
Cc1ccc2nc3c(c(Nc4ccc(O)cc4)c2c1)CCC3	T cruzi repl 62
Cc1onc(-c2ccccc2)c1C(=O)OCC(=O)c1ccc(F)cc1	none (no result: PvdQ acylase, HSF-1 act, PfHsp90 set2, T cruzi repl)
